Laboratory results as given in ChEMBL document CHEMBL1140069, “In vitro antifungal activity of polyfunctionalized 2-(hetero)arylquinolines prepared through imino Diels-Alder reactions” (2008).
≈ marks a conversion by molar mass, not a printed value.

Key:
Format in all cases: functional
[1] = test system: Cryptococcus neoformans; experiment: Antimicrobial activity against Cryptococcus neoformans ATCC 32264 at 25 ug/ml after 48 hrs; settings: ATCC 32264, 48 h
In short: (§1)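 Percent growth inhibition in 96-well microplates. Compound stocks in DMSO (≤2%) were diluted in RPMI-1640 to final 100–6.25 µg/mL, and 100 µL inoculum was added (final 200 µL). Controls were a growth well (inoculum with matching DMSO, no compound) and a sterility well (no inoculum). Inhibition was calculated against growth and sterility wells.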

[2] = test system: Trichophyton rubrum; experiment: Antifungal activity against Trichophyton rubrum C110 after 48 hrs by broth microdilution technique; settings: read-out: MIC
In short: (§2)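 CLSI broth microdilution: M-27 A2 for yeasts and M-38 A for filamentous fungi. Medium is RPMI-1640 buffered to pH 7.0 with MOPS. Compound is diluted twofold from 250 to 0.98, final DMSO ≤2%. Inoculum is 1–5 × 10³ CFU/mL. Plates are incubated at 35 °C in a moist, dark chamber and read visually at 48 h. MIC100 is the lowest concentration giving total growth inhibition versus drug-free control.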

[3] = test system: Cryptococcus neoformans; experiment: Antimicrobial activity against Cryptococcus neoformans IM 042074 isolate at 6.25 ug/ml after 48 hrs; in short: as §1
[4] = test system: Cryptococcus neoformans; experiment: Antimicrobial activity against Cryptococcus neoformans IM 972751 isolate at 50 ug/ml after 48 hrs
In short: (§3)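 Clinical Cryptococcus isolates kept on Sabouraud-dextrose agar slopes; inoculum 1–5 × 10³ CFU/mL. Quinoline DMSO stocks were diluted in RPMI-1640 to final 100–6.25 µg/mL, with DMSO ≤2%. An equal volume of inoculum was added (200 µL per well). Run in triplicate.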

[5] = test system: Candida albicans; experiment: Antimicrobial activity against Candida albicans ATCC 10231 at 100 ug/ml after 24 hrs; settings: ATCC 10231, 24 h
In short: (§4)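 Growth-inhibition microplate test. Strains are grown on Sabouraud-chloramphenicol agar for 48 h at 30 °C, and inoculum is added to RPMI-1640 containing compound at a final 100–6.25, with DMSO ≤2%. Each strain has a growth control (same DMSO, no compound) and a sterility control.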

[6] = test system: Cryptococcus neoformans; experiment: Antimicrobial activity against Cryptococcus neoformans IM 042074 isolate at 100 ug/ml after 48 hrs; in short: as §1
[7] = test system: Nakaseomyces glabratus; experiment: Antimicrobial activity against Candida glabrata C115 isolate at 100 ug/ml after 24 hrs; in short: as §4
[8] = test system: Cryptococcus neoformans; experiment: Antimicrobial activity against Cryptococcus neoformans IM 983036 isolate at 6.25 ug/ml after 48 hrs; in short: as §3
[9] = test system: Candida albicans; experiment: Antimicrobial activity against Candida albicans C128 isolate at 25 ug/ml after 24 hrs; in short: as §4
[10] = test system: Cryptococcus neoformans; experiment: Antimicrobial activity against Cryptococcus neoformans IM 983036 isolate at 50 ug/ml after 48 hrs; in short: as §3
[11] = test system: Nannizzia gypsea; experiment: Antifungal activity against Microsporum gypseum C115 after 48 hrs by broth microdilution technique; in short: as §2
[12] = test system: Candida albicans; experiment: Antimicrobial activity against Candida albicans C128 isolate at 50 ug/ml after 24 hrs; in short: as §4
[13] = test system: Cryptococcus neoformans; experiment: Antimicrobial activity against Cryptococcus neoformans IM 042074 isolate at 12.5 ug/ml after 48 hrs; in short: as §1
[14] = test system: Candida albicans; experiment: Antimicrobial activity against Candida albicans C130 isolate at 6.25 ug/ml after 24 hrs; in short: as §4
[15] = test system: Candida albicans; experiment: Antimicrobial activity against Candida albicans C129 isolate at 6.25 ug/ml after 24 hrs; in short: as §4
[16] = test system: Cryptococcus neoformans; experiment: Antimicrobial activity against Cryptococcus neoformans IM 031706 isolate at 50 ug/ml after 48 hrs; in short: as §1
[17] = test system: Cryptococcus neoformans; experiment: Antimicrobial activity against Cryptococcus neoformans IM 983040 isolate at 50 ug/ml after 48 hrs; in short: as §3
[18] = test system: Candida albicans; experiment: Antimicrobial activity against Candida albicans C130 isolate at 100 ug/ml after 24 hrs; in short: as §4
[19] = test system: Candida tropicalis; experiment: Antimicrobial activity against Candida tropicalis C131 isolate at 12.5 ug/ml after 24 hrs; in short: as §1
[20] = test system: Candida albicans; experiment: Antimicrobial activity against Candida albicans C128 isolate at 100 ug/ml after 24 hrs; in short: as §4
[21] = test system: Cryptococcus neoformans; experiment: Antimicrobial activity against Cryptococcus neoformans IM 961951 isolate at 100 ug/ml after 48 hrs; in short: as §1
[22] = test system: Cryptococcus neoformans; experiment: Antimicrobial activity against Cryptococcus neoformans IM 031631 isolate at 50 ug/ml after 48 hrs; in short: as §1
[23] = test system: Cryptococcus neoformans; experiment: Antimicrobial activity against Cryptococcus neoformans IM 00319 isolate at 12.5 ug/ml after 48 hrs; in short: as §1
[24] = test system: Nakaseomyces glabratus; experiment: Antimicrobial activity against Candida glabrata C115 isolate at 12.5 ug/ml after 24 hrs; in short: as §4
[25] = test system: Cryptococcus neoformans; experiment: Antimicrobial activity against Cryptococcus neoformans ATCC 32264 at 6.25 ug/ml after 48 hrs; settings: ATCC 32264, 48 h; in short: as §1
[26] = test system: Pichia kudriavzevii; experiment: Antimicrobial activity against Candida krusei C117 isolate at 6.25 ug/ml after 24 hrs; in short: as §1
[27] = test system: Cryptococcus neoformans; experiment: Antimicrobial activity against Cryptococcus neoformans IM 961951 isolate at 25 ug/ml after 48 hrs; in short: as §3
[28] = test system: Candida albicans; experiment: Antimicrobial activity against Candida albicans C127 isolate at 50 ug/ml after 24 hrs; settings: C127, 24 h; in short: as §4
[29] = test system: Candida tropicalis; experiment: Antimicrobial activity against Candida tropicalis C131 isolate at 25 ug/ml after 24 hrs; in short: as §1
[30] = test system: Cryptococcus neoformans; experiment: Antimicrobial activity against Cryptococcus neoformans IM 031706 isolate at 6.25 ug/ml after 48 hrs; in short: as §1
[31] = test system: Pichia kudriavzevii; experiment: Antimicrobial activity against Candida krusei C117 isolate at 50 ug/ml after 24 hrs; in short: as §1
[32] = test system: Cryptococcus neoformans; experiment: Antimicrobial activity against Cryptococcus neoformans IM 00319 isolate at 100 ug/ml after 48 hrs; in short: as §1
[33] = test system: Candida albicans; experiment: Antimicrobial activity against Candida albicans C126 isolate at 12.5 ug/ml after 24 hrs; in short: as §4
[34] = test system: Candida albicans; experiment: Antimicrobial activity against Candida albicans C128 isolate at 6.25 ug/ml after 24 hrs; in short: as §4
[35] = test system: Candida tropicalis; experiment: Antimicrobial activity against Candida tropicalis C131 isolate at 100 ug/ml after 24 hrs; in short: as §1
[36] = test system: Cryptococcus neoformans; experiment: Antifungal activity against Cryptococcus neoformans ATCC 32264 after 48 hrs by broth microdilution technique; settings: ATCC 32264, 48 h; in short: as §2
[37] = test system: Cryptococcus neoformans; experiment: Antimicrobial activity against Cryptococcus neoformans IM 052470 isolate at 100 ug/ml after 48 hrs; in short: as §1
[38] = test system: Aspergillus niger; experiment: Antifungal activity against Aspergillus niger ATCC 9029 after 48 hrs by broth microdilution technique; settings: ATCC 9029, 48 h; in short: as §2
[39] = test system: Saccharomyces cerevisiae; experiment: Antifungal activity against Saccharomyces cerevisiae ATCC 9763 after 48 hrs by broth microdilution technique; settings: ATCC 9763, 48 h; in short: as §2
[40] = test system: Cryptococcus neoformans; experiment: Antimicrobial activity against Cryptococcus neoformans IM 031631 isolate at 6.25 ug/ml after 48 hrs; in short: as §1
[41] = test system: Cryptococcus neoformans; experiment: Antimicrobial activity against Cryptococcus neoformans IM 031631 isolate at 25 ug/ml after 48 hrs; in short: as §1
[42] = test system: Nakaseomyces glabratus; experiment: Antimicrobial activity against Candida glabrata C115 isolate at 25 ug/ml after 24 hrs; in short: as §1
[43] = test system: Candida parapsilosis; experiment: Antimicrobial activity against Candida parapsilosis C124 isolate at 12.5 ug/ml after 24 hrs; settings: Lodderomyces parapsilosis; in short: as §1
[44] = test system: Cryptococcus neoformans; experiment: Antimicrobial activity against Cryptococcus neoformans IM 972751 isolate at 6.25 ug/ml after 48 hrs; in short: as §3

- MIC [2]: 50 µg/mL (≈ 242 µM)
- MIC [11]: 50 µg/mL (≈ 242 µM)
- MIC [36]: 50 µg/mL (≈ 242 µM)
- MIC [38]: 50 µg/mL (≈ 242 µM)
- MIC [39]: 50 µg/mL (≈ 242 µM)
SMILES: c1ccc2nc(-c3ccncc3)ccc2c1
- inhibition at 25 µg/mL [1]: 100%
- inhibition at 6.25 µg/mL [3]: 68%
- inhibition at 50 µg/mL [4]: 20%
- inhibition at 100 µg/mL [5]: 100%
- inhibition at 100 µg/mL [6]: 92%
- inhibition at 100 µg/mL [7]: 75%
- inhibition at 6.25 µg/mL [8]: 0%
- inhibition at 25 µg/mL [9]: 0%
- inhibition at 50 µg/mL [10]: 69%
- inhibition at 50 µg/mL [12]: 15%
- inhibition at 12.5 µg/mL [13]: 76%
- inhibition at 6.25 µg/mL [14]: 0%
- inhibition at 6.25 µg/mL [15]: 0%
- inhibition at 50 µg/mL [16]: 69%
- inhibition at 50 µg/mL [17]: 34%
- inhibition at 100 µg/mL [18]: 84%
- inhibition at 12.5 µg/mL [19]: 54%
- inhibition at 100 µg/mL [20]: 88%
- inhibition at 100 µg/mL [21]: 97%
- inhibition at 50 µg/mL [22]: 75%
- inhibition at 12.5 µg/mL [23]: 32%
- inhibition at 12.5 µg/mL [24]: 1%
- inhibition at 6.25 µg/mL [25]: 83%
- inhibition at 6.25 µg/mL [26]: 0%
- inhibition at 25 µg/mL [27]: 78%
- inhibition at 50 µg/mL [28]: 65%
- inhibition at 25 µg/mL [29]: 60%
- inhibition at 6.25 µg/mL [30]: 21%
- inhibition at 50 µg/mL [31]: 3%
- inhibition at 100 µg/mL [32]: 92%
- inhibition at 12.5 µg/mL [33]: 0%
- inhibition at 6.25 µg/mL [34]: 0%
- inhibition at 100 µg/mL [35]: 100%
- inhibition at 100 µg/mL [37]: 99%
- inhibition at 6.25 µg/mL [40]: 12%
- inhibition at 25 µg/mL [41]: 57%
- inhibition at 25 µg/mL [42]: 4%
- inhibition at 12.5 µg/mL [43]: 0%
- inhibition at 6.25 µg/mL [44]: 0%
